Source: ChEMBL document CHEMBL1121534, “Synthesis and biological activity of 5-(4-chlorobenzoyl)-4-(hydroxymethyl)-1-methyl-1H-pyrrole-2-acetic acid, a major metabolite of zomepirac sodium” (J Med Chem, 1980)
Calls of active or inactive are those of the source. The calls are words filed in the database; no cut-off is given here.

Experiments:
Rattus norvegicus [1] = experiment: Tested for effective dose in rat adjuvant-induced polyarthritis (AA) test in III phase. Not Active (NA) up to 125 mg/kg peroral dose; type: functional, organism-based; design: dose 125 mg/kg
Homo sapiens = organism: Homo sapiens; experiment: Tested for in vitro inhibition of collagen-induced aggregation of human platelets; type: functional
Rattus norvegicus [2] = experiment: Tested for analgesic activity in acetylcholine-induced body constriction assay. Not Active (NA) upto 100 mg/kg peroral dose; type: functional, organism-based; design: dose 100 mg/kg
Rattus norvegicus [3] = experiment: Tested for effective dose in rat adjuvant-induced polyarthritis (AA) test in II phase. Not Active (NA) up to 125 mg/kg peroral dose; type: functional, organism-based; design: dose 125 mg/kg
Rattus norvegicus [4] = organism: Rattus norvegicus; experiment: Tested for effective dose in rat adjuvant-induced polyarthritis (AA) test in II phase; type: functional
Rattus norvegicus [5] = organism: Rattus norvegicus; experiment: Tested for effective dose in rat adjuvant-induced polyarthritis (AA) test in III phase; type: functional
Rattus norvegicus [6] = experiment: Tested for analgesic activity in acetylcholine-induced body constriction assay by peroral administration; type: functional; conditions: po
Rattus norvegicus [7] = experiment: Tested for ulcerogenic activity by peroral administration in rat; type: functional
Outline: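 Rats were given the compound by mouth at doses up to 100 mg/kg, and ulcerogenic activity was assessed.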

| IC50 (Homo sapiens) [nM] | SMILES | ED50 (Rattus norvegicus [1]) | ED50 (Rattus norvegicus [2]) | ED50 (Rattus norvegicus [3]) | ED50 (Rattus norvegicus [4]) [mg/kg] | ED50 (Rattus norvegicus [5]) [mg/kg] | ED50 (Rattus norvegicus [6]) [mg/kg] | UD50 (Rattus norvegicus [7]) [mg/kg] |
| --- | --- | --- | --- | --- | --- | --- | --- | --- |
| 529000 | Cn1c(CC(=O)O)cc(CO)c1C(=O)c1ccc(Cl)cc1 | inactive | inactive | inactive |  |  |  |  |
| 1630 | Cc1cc(CC(=O)[O-])n(C)c1C(=O)c1ccc(Cl)cc1.O.O.[Na+] [ZOMEPIRAC SODIUM] |  |  |  | 0.72 | 5.67 | 0.72 | 13.9 |
| 1800 | COc1ccc2c(c1)c(CC(=O)O)c(C)n2C(=O)c1ccc(Cl)cc1 [INDOMETHACIN] |  |  |  |  |  |  |  |
